# From the M2OR odorant receptor database
# Assays:
# Conditions in all cases: stereoisomer not certain
# [1] = molecular target: T1, UniProt Q924H8
# T1 sequence (whole entry): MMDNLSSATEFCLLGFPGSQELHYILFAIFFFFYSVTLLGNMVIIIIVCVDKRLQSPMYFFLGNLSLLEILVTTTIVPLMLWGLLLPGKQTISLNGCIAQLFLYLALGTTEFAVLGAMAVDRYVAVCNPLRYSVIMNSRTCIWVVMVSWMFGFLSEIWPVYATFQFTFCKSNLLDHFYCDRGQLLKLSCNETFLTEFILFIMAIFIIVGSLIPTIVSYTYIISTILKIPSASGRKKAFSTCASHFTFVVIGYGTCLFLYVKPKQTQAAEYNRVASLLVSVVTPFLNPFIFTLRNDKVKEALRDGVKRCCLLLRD
# Outline: (§1)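 Each receptor–molecule pair is labelled responsive or non-responsive (inactive) according to whether the original authors judged the measured signal statistically different from baseline. The data were taken from the main text and supplementary material of published papers and checked for typos and inconsistencies. Assay methods differed by source, with transient luciferase assays in mammalian cell lines being common.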
# [2] = molecular target: T2, UniProt Q920P2
# T2 sequence (whole entry): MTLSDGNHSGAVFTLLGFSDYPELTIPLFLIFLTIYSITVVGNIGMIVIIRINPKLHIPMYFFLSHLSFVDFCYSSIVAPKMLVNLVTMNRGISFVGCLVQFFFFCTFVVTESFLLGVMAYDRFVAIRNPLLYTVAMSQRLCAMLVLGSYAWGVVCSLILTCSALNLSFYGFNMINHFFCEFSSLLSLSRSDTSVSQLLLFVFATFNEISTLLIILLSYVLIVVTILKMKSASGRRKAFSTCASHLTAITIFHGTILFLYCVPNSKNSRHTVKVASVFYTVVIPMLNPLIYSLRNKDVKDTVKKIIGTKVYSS
# Outline: as §1
# [3] = molecular target: T3, UniProt Q9EPN9
# T3 sequence (whole entry): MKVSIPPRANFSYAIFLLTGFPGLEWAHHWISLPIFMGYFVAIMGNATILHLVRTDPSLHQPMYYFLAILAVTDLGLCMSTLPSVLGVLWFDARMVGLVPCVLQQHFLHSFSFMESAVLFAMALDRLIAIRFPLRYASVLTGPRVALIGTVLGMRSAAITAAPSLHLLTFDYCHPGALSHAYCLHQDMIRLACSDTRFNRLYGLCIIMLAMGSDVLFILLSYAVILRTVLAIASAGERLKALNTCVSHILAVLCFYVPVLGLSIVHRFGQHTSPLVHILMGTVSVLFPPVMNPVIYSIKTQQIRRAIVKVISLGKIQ
# Outline: as §1
# [4] = molecular target: UniProt Q9R0K2
# Outline: as §1
# [5] = molecular target: T4, UniProt Q9WU86
# T4 sequence (whole entry): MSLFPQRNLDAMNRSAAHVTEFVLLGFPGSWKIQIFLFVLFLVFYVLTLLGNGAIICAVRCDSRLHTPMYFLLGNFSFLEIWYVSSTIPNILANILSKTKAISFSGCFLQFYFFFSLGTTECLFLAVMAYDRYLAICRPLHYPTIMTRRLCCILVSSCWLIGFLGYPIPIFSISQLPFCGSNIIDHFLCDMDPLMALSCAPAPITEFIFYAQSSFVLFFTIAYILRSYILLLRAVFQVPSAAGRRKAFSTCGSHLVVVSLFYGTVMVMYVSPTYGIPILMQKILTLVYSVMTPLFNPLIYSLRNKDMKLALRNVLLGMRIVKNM
# Outline: as §1
# [6] = molecular target: UniProt Q9WVD9
# Outline: as §1
# [7] = molecular target: T5, UniProt Q9WVN5
# T5 sequence (whole entry): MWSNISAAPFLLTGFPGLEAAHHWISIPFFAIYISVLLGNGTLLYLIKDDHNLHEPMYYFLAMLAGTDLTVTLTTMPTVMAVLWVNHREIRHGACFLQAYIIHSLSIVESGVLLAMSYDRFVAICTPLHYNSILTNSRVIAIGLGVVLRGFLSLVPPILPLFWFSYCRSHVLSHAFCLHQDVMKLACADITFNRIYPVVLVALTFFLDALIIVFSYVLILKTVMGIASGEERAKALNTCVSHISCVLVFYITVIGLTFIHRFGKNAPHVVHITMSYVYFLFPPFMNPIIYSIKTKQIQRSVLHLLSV
# Outline: as §1
# [8] = molecular target: T6, UniProt Q99NH4
# T6 sequence (whole entry): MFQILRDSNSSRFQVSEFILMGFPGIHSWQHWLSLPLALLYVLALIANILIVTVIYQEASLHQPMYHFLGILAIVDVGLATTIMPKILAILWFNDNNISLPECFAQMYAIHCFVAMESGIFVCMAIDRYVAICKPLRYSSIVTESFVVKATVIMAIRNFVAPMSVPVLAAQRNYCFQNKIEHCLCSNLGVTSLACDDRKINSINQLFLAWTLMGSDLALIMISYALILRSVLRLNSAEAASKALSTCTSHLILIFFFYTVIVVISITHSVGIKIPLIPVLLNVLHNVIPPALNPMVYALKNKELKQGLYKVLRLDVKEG
# Outline: as §1
# [9] = molecular target: T7, UniProt Q9WU94
# T7 sequence (whole entry): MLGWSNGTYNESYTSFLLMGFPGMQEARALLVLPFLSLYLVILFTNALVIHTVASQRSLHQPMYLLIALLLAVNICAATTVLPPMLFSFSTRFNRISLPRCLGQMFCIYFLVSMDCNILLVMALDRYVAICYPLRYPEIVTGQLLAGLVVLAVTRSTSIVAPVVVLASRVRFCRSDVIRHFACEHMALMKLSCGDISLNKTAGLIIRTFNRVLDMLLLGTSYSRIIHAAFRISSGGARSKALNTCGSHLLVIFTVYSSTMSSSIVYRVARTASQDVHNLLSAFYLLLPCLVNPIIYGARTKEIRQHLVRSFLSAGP
# Outline: as §1
# [10] = molecular target: T8, UniProt Q924X8
# T8 sequence (whole entry): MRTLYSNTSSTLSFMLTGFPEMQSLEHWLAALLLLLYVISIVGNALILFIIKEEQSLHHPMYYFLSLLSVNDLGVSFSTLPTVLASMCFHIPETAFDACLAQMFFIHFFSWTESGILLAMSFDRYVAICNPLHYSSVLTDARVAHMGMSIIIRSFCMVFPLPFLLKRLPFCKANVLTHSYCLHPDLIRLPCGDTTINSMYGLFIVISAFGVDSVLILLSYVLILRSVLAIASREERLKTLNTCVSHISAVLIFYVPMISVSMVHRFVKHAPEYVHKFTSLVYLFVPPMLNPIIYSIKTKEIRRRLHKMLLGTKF
# Outline: as §1
# [11] = molecular target: T9, UniProt Q9WVD7
# T9 sequence (whole entry): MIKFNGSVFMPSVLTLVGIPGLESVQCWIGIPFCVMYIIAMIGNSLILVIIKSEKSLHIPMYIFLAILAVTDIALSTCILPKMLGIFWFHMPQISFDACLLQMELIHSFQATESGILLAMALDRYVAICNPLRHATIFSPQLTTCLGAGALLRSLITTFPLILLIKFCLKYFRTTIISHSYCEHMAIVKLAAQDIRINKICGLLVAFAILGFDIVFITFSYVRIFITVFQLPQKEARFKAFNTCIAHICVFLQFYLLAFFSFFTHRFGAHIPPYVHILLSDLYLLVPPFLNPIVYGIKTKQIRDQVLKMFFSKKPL
# Outline: as §1
# 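Further: active if original authors judged signal statistically different from baseline.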
# Sequence of UniProt Q9WVD9 (Q9WVD9 as listed by the source): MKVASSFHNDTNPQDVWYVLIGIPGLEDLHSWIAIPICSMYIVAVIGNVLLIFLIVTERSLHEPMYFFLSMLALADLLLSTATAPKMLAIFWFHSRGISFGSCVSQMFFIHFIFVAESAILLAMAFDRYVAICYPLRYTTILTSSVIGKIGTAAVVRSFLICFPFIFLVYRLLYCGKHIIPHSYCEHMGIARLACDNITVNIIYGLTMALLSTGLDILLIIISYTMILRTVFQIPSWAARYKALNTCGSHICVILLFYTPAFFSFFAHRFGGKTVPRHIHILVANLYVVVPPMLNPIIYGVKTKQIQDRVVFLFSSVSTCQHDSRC
# Sequence of UniProt Q9R0K2 (Q9R0K2 as listed by the source): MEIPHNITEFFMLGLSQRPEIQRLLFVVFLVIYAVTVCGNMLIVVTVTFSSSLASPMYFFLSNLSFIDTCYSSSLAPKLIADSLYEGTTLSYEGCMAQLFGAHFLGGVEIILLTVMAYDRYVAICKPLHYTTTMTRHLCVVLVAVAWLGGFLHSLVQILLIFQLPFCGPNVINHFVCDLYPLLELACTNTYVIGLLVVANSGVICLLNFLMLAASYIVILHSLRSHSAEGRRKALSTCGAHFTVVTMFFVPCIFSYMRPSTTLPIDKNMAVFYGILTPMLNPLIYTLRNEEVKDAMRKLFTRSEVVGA
structure (smiles),measurement,setting,value
C=C(CC)CCCC(C)(C)O,odorant receptor agonist call,[1],inactive
OCCCCCCCCCO,odorant receptor agonist call,[1],inactive
CC(=O)OCCc1ccccc1,odorant receptor agonist call,[1],inactive
CSSCc1ccco1,odorant receptor agonist call,[1],inactive
CC(C)CCN,odorant receptor agonist call,[1],inactive
CC(C)=C1CCC(C)CC1=O (stereo not given),odorant receptor agonist call,[1],inactive
CCN(CC)CC,odorant receptor agonist call,[1],inactive
CNc1ccccc1C(=O)OC,odorant receptor agonist call,[1],inactive
OCC=Cc1ccccc1,odorant receptor agonist call,[1],inactive
CC=CC(=O)C1=C(C)CCCC1(C)C,odorant receptor agonist call,[1],inactive
CCOC(=O)CC(C)C,odorant receptor agonist call,[1],inactive
COc1cc(C=O)cc(OC)c1O,odorant receptor agonist call,[2],inactive
C=CC(=C)CCC=C(C)CCC=C(C)C,odorant receptor agonist call,[1],inactive
CCCC(C)C(=O)OCC (stereo not given),odorant receptor agonist call,[1],inactive
CCCCCCCOC(=O)C(C)C,odorant receptor agonist call,[1],inactive
CC(=O)OC1(C)CCC23CC1C(C)(C)C2CCC3C (stereo not given),odorant receptor agonist call,[1],active
CCCCCC=CCCC=O,odorant receptor agonist call,[1],inactive
CCCC=O,odorant receptor agonist call,[1],inactive
CCC(C)c1nccnc1OC (stereo not given),odorant receptor agonist call,[1],inactive
CC(C)CS,odorant receptor agonist call,[1],inactive
Cc1c(C)c(C)c(C=O)c(C)c1C,odorant receptor agonist call,[1],inactive
c1ccc2ncccc2c1,odorant receptor agonist call,[1],inactive
Cc1ccc(C(C)C)cc1,odorant receptor agonist call,[1],inactive
O=C(O)C1CCC1,odorant receptor agonist call,[1],inactive
CCc1ncc(C)nc1CC,odorant receptor agonist call,[1],inactive
CCCCCC(C=O)=Cc1ccccc1,odorant receptor agonist call,[1],inactive
CC(C=O)Cc1ccc(C(C)(C)C)cc1 (stereo not given),odorant receptor agonist call,[2],inactive
c1ccccc1,odorant receptor agonist call,[2],inactive
same,odorant receptor agonist call,[1],inactive
same,odorant receptor agonist call,[3],inactive
same,odorant receptor agonist call,[4],inactive
same,odorant receptor agonist call,[5],inactive
same,odorant receptor agonist call,[6],inactive
same,odorant receptor agonist call,[7],inactive
CCCO,odorant receptor agonist call,[1],inactive
COc1cc(C(=O)O)ccc1O,odorant receptor agonist call,[2],inactive
same,odorant receptor agonist call,[1],inactive
same,odorant receptor agonist call,[3],inactive
same,odorant receptor agonist call,[4],inactive
same,odorant receptor agonist call,[5],inactive
same,odorant receptor agonist call,[6],inactive
same,odorant receptor agonist call,[7],inactive
CC=C(C)C=O,odorant receptor agonist call,[1],inactive
CCCCCC(C)O (stereo not given),odorant receptor agonist call,[1],inactive
C=C(C)C1CCC2(C)OC2C1 (stereo not given),odorant receptor agonist call,[1],inactive
CC1CC=CCCCCCCCCCC(=O)C1 (stereo not given),odorant receptor agonist call,[1],active
CC(C)=CCCC(C)=CCO,odorant receptor agonist call,[2],inactive
same,odorant receptor agonist call,[1],inactive
same,odorant receptor agonist call,[3],inactive
same,odorant receptor agonist call,[4],active
same,odorant receptor agonist call,[5],inactive
same,odorant receptor agonist call,[6],inactive
same,odorant receptor agonist call,[7],inactive
Cc1ccc2c(c1)OCC(=O)CO2,odorant receptor agonist call,[1],inactive
CCCCC=O,odorant receptor agonist call,[1],inactive
same,odorant receptor agonist call,[8],inactive
same,odorant receptor agonist call,[9],inactive
Cc1occc1SSc1ccoc1C,odorant receptor agonist call,[1],inactive
O=C([O-])CCCCCCCC(=O)[O-].[H+].[H+],odorant receptor agonist call,[1],inactive
same,odorant receptor agonist call,[10],active
same,odorant receptor agonist call,[8],inactive
same,odorant receptor agonist call,[9],active
same,odorant receptor agonist call,[11],inactive
CCCCCCCCCC(=O)[O-].[H+],odorant receptor agonist call,[1],inactive
same,odorant receptor agonist call,[8],inactive
same,odorant receptor agonist call,[3],inactive
same,odorant receptor agonist call,[4],inactive
same,odorant receptor agonist call,[5],inactive
same,odorant receptor agonist call,[9],inactive
same,odorant receptor agonist call,[6],inactive
same,odorant receptor agonist call,[7],inactive
COc1nccnc1C,odorant receptor agonist call,[1],inactive
CCC(=O)O,odorant receptor agonist call,[1],inactive
same,odorant receptor agonist call,[3],inactive
same,odorant receptor agonist call,[4],inactive
same,odorant receptor agonist call,[5],inactive
same,odorant receptor agonist call,[6],inactive
same,odorant receptor agonist call,[7],inactive
O=C(O)CCCCCCCCC(=O)O,odorant receptor agonist call,[1],inactive
same,odorant receptor agonist call,[8],inactive
O=C1CCOc2ccccc21,odorant receptor agonist call,[1],inactive
same,odorant receptor agonist call,[3],inactive
same,odorant receptor agonist call,[4],inactive
same,odorant receptor agonist call,[5],inactive
same,odorant receptor agonist call,[6],inactive
same,odorant receptor agonist call,[7],inactive
CCC=CCCC=CC=O,odorant receptor agonist call,[1],inactive
CCCCCCCCCCOC(C)=O,odorant receptor agonist call,[1],inactive
CCCCCC=O,odorant receptor agonist call,[1],inactive
same,odorant receptor agonist call,[8],inactive
same,odorant receptor agonist call,[3],inactive
same,odorant receptor agonist call,[4],inactive
same,odorant receptor agonist call,[5],inactive
same,odorant receptor agonist call,[6],inactive
same,odorant receptor agonist call,[7],active
